Data taken from ChEMBL document CHEMBL1159046, “New thalidomide analogues derived through Sonogashira or Suzuki reactions and their TNF expression inhibition profiles” (Bioorg Med Chem, 2010).
The source made the active and inactive calls. No cut-off for these calls is given here.

Assays:
Jurkat [1] = test: Inhibition of NF-kappaB-mediated TNF expression in human Jurkat T cells coexpressing GFP reporter gene at 100 uM by flow cytometry; format: cell-based
Procedure, shortened: (§1)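 Jurkat cells stably carrying GFP under an NF-κB-responsive human TNF promoter (FRT-Jurkat TNF) were treated with racemic compound (0.1% DMSO final) for 24 h. GFP was read by flow cytometry at 515 nm ([…]), gated on viable FSC/SSC cells. Inhibition is the percentage decrease in GFP versus 0.1% solvent control. Assays were run in triplicate.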

Jurkat [2] = test: Inhibition of NF-kappaB-mediated TNF expression in human Jurkat T cells coexpressing GFP reporter gene at 10 uM by flow cytometry; format: cell-based; procedure, shortened: as §1
Jurkat [3] = test: Cytotoxicity against human Jurkat T cells assessed as viable cells at 10 uM after 24 hrs by flow cytometry; format: functional; conditions: read-out: Activity
Procedure, shortened: (§2)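 FRT-Jurkat TNF reporter cells were exposed to compound (racemic, 0.1% DMSO final) for 24 h and analysed by flow cytometry on FSC/SSC. Viable cells were counted as those inside the gate around the main population of solvent-only cells. Viability was confirmed by propidium iodide fluorescence at 570 nm (FL2). Assays were run in triplicate.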

Jurkat [4] = test: Cytotoxicity against human Jurkat T cells assessed as cell death at 100 uM after 24 hrs by flow cytometry; format: functional
Procedure, shortened: (§3)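 Jurkat T cells treated 24 h with compound (final DMSO 0.1%); cell death taken as % of cells with reduced size and granularity on flow cytometric forward- vs side-scatter plot, outside gate set on major solvent-only population; viability confirmed by propidium iodide staining (570 nm, FL2). Triplicate, racemic compounds.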

Jurkat [5] = test: Cytotoxicity against human Jurkat T cells assessed as cell death at 10 uM after 24 hrs by flow cytometry; format: functional; procedure, shortened: as §3
Jurkat [6] = test: Induction of apoptosis in human Jurkat T cells at 100 uM after 24 hrs by flow cytometry; format: functional
Procedure, shortened: (§4)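 Jurkat T cells were treated with compound for 24 h, with DMSO-only and untreated controls, then stained with a FITC-labelled substrate for cleaved caspase-3 (NucView-488). The apoptotic fraction was the percentage of cells with increased green fluorescence by flow cytometry. Cell death, taken as reduced size and granularity on FSC/SSC, was measured in parallel. Assays were run in triplicate.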

Jurkat [7] = test: Induction of apoptosis in human Jurkat T cells at 10 uM after 24 hrs by flow cytometry; format: functional
Procedure, shortened: (§5)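 Apoptosis in Jurkat T cells after 24 h compound exposure: cells stained with FITC-labelled substrate for cleaved caspase-3 (NucView-488), % cells with increased green fluorescence counted by flow cytometry with positivity gate; solvent (0.1% DMSO) and untreated controls. Triplicate, racemic compounds; three independent experiments.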

Jurkat [8] = test: Inhibition of NF-kappaB-mediated TNF expression in human Jurkat T cells coexpressing GFP reporter gene at 1 uM by flow cytometry; format: cell-based; procedure, shortened: as §1
Jurkat [9] = test: Inhibition of NF-kappaB-mediated TNF expression in human Jurkat T cells coexpressing GFP reporter gene at 0.1 uM by flow cytometry; format: cell-based; procedure, shortened: as §1
Jurkat [10] = test: Cytotoxicity against human Jurkat T cells assessed as viable cells at 1 uM after 24 hrs by flow cytometry; format: functional; conditions: read-out: Activity; procedure, shortened: as §2
Jurkat [11] = test: Cytotoxicity against human Jurkat T cells assessed as viable cells at 0.1 uM after 24 hrs by flow cytometry; format: functional; conditions: read-out: Activity; procedure, shortened: as §2
Jurkat [12] = test: Cytotoxicity against human Jurkat T cells assessed as cell death at 0.1 uM after 24 hrs by flow cytometry; format: functional; procedure, shortened: as §3
Jurkat [13] = test: Induction of apoptosis in human Jurkat T cells at 1 uM after 24 hrs by flow cytometry; format: functional; procedure, shortened: as §5
Jurkat [14] = test: Induction of apoptosis in human Jurkat T cells at 0.1 uM after 24 hrs by flow cytometry; format: functional; procedure, shortened: as §4
PBMC [15] = test: Inhibition of PMA-induced TNF production in human PBMC at 10 uM by RT-PCR; format: functional, cell-based
Procedure, shortened: (§6)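 PBMCs from healthy volunteers were freshly isolated, activated, and cultured with compound or DMSO for 2 h. Endogenous TNF mRNA was quantified by reverse transcription and real-time PCR (50 cycles: 95 °C 10 s, 55 °C 15 s, 72 °C 20 s) and normalised to β-actin.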

PBMC [16] = test: Inhibition of PMA-induced TNF production in human PBMC at 1 uM by RT-PCR; format: functional, cell-based; procedure, shortened: as §6
PBMC [17] = test: Cytotoxicity against human PBMC assessed as cell death at 1 to 10 uM; format: cell-based

CC(C)Oc1ccc(-c2ccc3c(c2)C(=O)N(C2CCC(=O)NC2=O)C3=O)cc1 (racemic)
inhibition (Jurkat [1]): 59%
inhibition (Jurkat [2]): 10%
viability at 10 µM (Jurkat [3]): 90%
Activity (Jurkat [4]): 51%
Activity (Jurkat [5]): 14%
Activity (Jurkat [6]): 34%
Activity (Jurkat [7]): 12%

CC(C)Cc1ccc(-c2cccc3c2C(=O)N(C2CCC(=O)NC2=O)C3=O)cc1 (racemic)
inhibition (Jurkat [1]): 86%
inhibition (Jurkat [2]): 7%
viability at 10 µM (Jurkat [3]): 90%
Activity (Jurkat [4]): 94%
Activity (Jurkat [6]): 96%
Activity (Jurkat [7]): 7%

CC(C)Cc1ccc(-c2ccc3c(c2)C(=O)N(C2CCC(=O)NC2=O)C3=O)cc1 (racemic)
inhibition (Jurkat [1]): 90%
inhibition (Jurkat [2]): 5%
viability at 10 µM (Jurkat [3]): 89%
Activity (Jurkat [4]): 21%
Activity (Jurkat [5]): 6%
Activity (Jurkat [6]): 22%
Activity (Jurkat [7]): 7%

CC(C)Oc1ccc(-c2cccc3c2C(=O)N(C2CCC(=O)NC2=O)C3=O)cc1 (racemic)
inhibition (Jurkat [1]): 47%
inhibition (Jurkat [2]): 8%
viability at 10 µM (Jurkat [3]): 90%
Activity (Jurkat [4]): 33%
Activity (Jurkat [6]): 30%
Activity (Jurkat [7]): 8%

O=CC#Cc1ccc2c(c1)C(=O)N(C1CCC(=O)NC1=O)C2=O (racemic)
inhibition (Jurkat [1]): 85%
inhibition (Jurkat [2]): 86%
inhibition (Jurkat [8]): 5%
inhibition (Jurkat [9]): 4%
viability at 10 µM (Jurkat [3]): 25%
viability at 1 µM (Jurkat [10]): 95%
viability at 0.1 µM (Jurkat [11]): 96%
Activity (Jurkat [5]): 86%
Activity (Jurkat [12]): 4%
Activity (Jurkat [7]): 84%
Activity (Jurkat [13]): 7%
Activity (Jurkat [14]): 7%
Activity (PBMC [15]): Active
Activity (PBMC [16]): Active
Activity (PBMC [17]): Active

CC(=O)c1ccc(-c2ccc3c(c2)C(=O)N(C2CCC(=O)NC2=O)C3=O)cc1 (racemic)
inhibition (Jurkat [1]): 26%

CC(=O)c1ccc(-c2cccc3c2C(=O)N(C2CCC(=O)NC2=O)C3=O)cc1 (racemic)
inhibition (Jurkat [1]): 17%

CC(C)(C)C#Cc1ccc2c(c1)C(=O)N(C1CCC(=O)NC1=O)C2=O (racemic)
inhibition (Jurkat [1]): 19%

CC(C)(C)C#Cc1cccc2c1C(=O)N(C1CCC(=O)NC1=O)C2=O (racemic)
inhibition (Jurkat [1]): 24%

CC(C)(O)C#Cc1ccc2c(c1)C(=O)N(C1CCC(=O)NC1=O)C2=O (racemic)
inhibition (Jurkat [1]): 20%

CC(C)(O)C#Cc1cccc2c1C(=O)N(C1CCC(=O)NC1=O)C2=O (racemic)
inhibition (Jurkat [1]): 6%

CNCC#Cc1ccc2c(c1)C(=O)N(C1CCC(=O)NC1=O)C2=O (racemic)
inhibition (Jurkat [1]): 10%

Cc1ccc(-c2ccc3c(c2)C(=O)N(C2CCC(=O)NC2=O)C3=O)cc1 (racemic)
inhibition (Jurkat [1]): 14%

Cc1ccc(-c2cccc3c2C(=O)N(C2CCC(=O)NC2=O)C3=O)cc1 (racemic)
inhibition (Jurkat [1]): 10%

N#CCCCC#Cc1ccc2c(c1)C(=O)N(C1CCC(=O)NC1=O)C2=O (racemic)
inhibition (Jurkat [1]): 12%

N#CCCCC#Cc1cccc2c1C(=O)N(C1CCC(=O)NC1=O)C2=O (racemic)
inhibition (Jurkat [1]): 9%

NC(=O)c1ccc(-c2ccc3c(c2)C(=O)N(C2CCC(=O)NC2=O)C3=O)cc1 (racemic)
inhibition (Jurkat [1]): 10%

NC(=O)c1ccc(-c2cccc3c2C(=O)N(C2CCC(=O)NC2=O)C3=O)cc1 (racemic)
inhibition (Jurkat [1]): 14%

O=C1CCC(N2C(=O)c3ccc(-c4ccc(O)cc4)cc3C2=O)C(=O)N1 (racemic)
inhibition (Jurkat [1]): 11%

O=C1CCC(N2C(=O)c3ccc(-c4ccccc4)cc3C2=O)C(=O)N1 (racemic)
inhibition (Jurkat [1]): 12%

O=C1CCC(N2C(=O)c3ccc(C#CCO)cc3C2=O)C(=O)N1 (racemic)
inhibition (Jurkat [1]): 10%

O=C1CCC(N2C(=O)c3ccc(C#Cc4ccccc4)cc3C2=O)C(=O)N1 (racemic)
inhibition (Jurkat [1]): 6%

O=C1CCC(N2C(=O)c3cccc(-c4ccc(O)cc4)c3C2=O)C(=O)N1 (racemic)
inhibition (Jurkat [1]): 19%

O=C1CCC(N2C(=O)c3cccc(-c4ccccc4)c3C2=O)C(=O)N1 (racemic)
inhibition (Jurkat [1]): 14%

O=C1CCC(N2C(=O)c3cccc(C#CCO)c3C2=O)C(=O)N1 (racemic)
inhibition (Jurkat [1]): 7%

O=C1CCC(N2C(=O)c3cccc(C#Cc4ccccc4)c3C2=O)C(=O)N1 (racemic)
inhibition (Jurkat [1]): 13%

O=C1CCC(N2C(=O)c3ccccc3C2=O)C(=O)N1 (racemic) [THALIDOMIDE]
inhibition (Jurkat [1]): 6%
inhibition (Jurkat [2]): 4%
Activity (Jurkat [5]): 6%
Activity (Jurkat [6]): 9%
Activity (Jurkat [7]): 7%
